Data on 3 compounds can be found in ChEMBL document CHEMBL1926615, “1,2,3-Triazole tethered β-lactam-chalcone bifunctional hybrids: synthesis and anticancer evaluation” (Eur J Med Chem, 2012).

Holding throughout (format): functional
In one assay the test system is A549. As to the kind of experiment: Growth inhibition of human A549 cells at 1 uM after 48 hrs by SRB assay. The note with it: A549, 48 h, read-out: GI. The gist of the method:
(§1)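 Sulforhodamine B readout at 540 nm after 48 h exposure of cells seeded at 1×10⁵ cells/ml and pre-grown 24 h in RPMI-1640 with 10% fetal calf serum (37 °C, 5% CO2). Compounds diluted in medium from DMSO stocks.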

For another assay, the system named is PC-3. As to the kind of experiment: Growth inhibition of human PC3 cells at 1 uM after 48 hrs by SRB assay. Particulars: PC-3, 48 h, read-out: GI. The gist of the method: as §1
On the technique in general: Sulforhodamine B stains cellular protein and so reports cell mass.

For a further assay, the system named is Caco-2. In words: Growth inhibition of human Caco2 cells at 20 uM after 48 hrs by SRB assay. Particulars: Caco-2, 48 h, read-out: GI. A digest of the protocol: (§2)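 Cells grown in RPMI-1640 (2 mM glutamine, pH 7.4, 10% fetal calf serum, penicillin/streptomycin) at 37 °C, 5% CO2, 90% RH. Seeded as suspension of 1 x 10^5 cells/ml, grown 24 h, then test solutions (from DMSO stocks diluted in medium with gentamycin) added for 48 h. Fixed with TCA at 4 °C 1 h, SRB stained, dye dissolved in Tris-HCl pH 10.4, OD 540 nm. Percent growth inhibition computed versus untreated growth after blank subtraction.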

A further assay concerns THP-1. As to the kind of experiment: Growth inhibition of human THP1 cells at 20 uM after 48 hrs by SRB assay. Particulars: THP-1, 48 h, read-out: GI. The gist of the method:
as §2

In the case of `CC(=O)O[C@H]1C(=O)[C@@]2(C)[C@H]([C@H](OC(=O)c3ccccc3)[C@]3(O)C[C@H](OC(=O)[C@H](O)[C@@H](NC(=O)c4ccccc4)c4ccccc4)C(C)=C1C3(C)C)[C@]1(OC(C)=O)CO[C@@H]1C[C@@H]2O` [PACLITAXEL], in the assay on A549, the inhibition of growth at 1 µM was determined as 69%.
As to `CO[C@@]12[C@H](COC(N)=O)C3=C(C(=O)C(C)=C(N)C3=O)N1C[C@@H]1N[C@@H]12` [MITOMYCIN], the inhibition of growth at 1 µM in the assay on PC-3 amounted to 60%.
For the compound `O=c1[nH]cc(F)c(=O)[nH]1` [FLUOROURACIL], the figures for the inhibition of growth at 20 µM in the assay with Caco-2 and in the assay with THP-1 were 68% and 70%, respectively.
